Experiment [1] is described as follows: Antitumor activity against mouse early Lewis lung carcinoma allografted in BDF1 mouse assessed as time delay in tumor growth at 113 mg/kg, ip administered as single dose on 1 or 2 days post-tumor implantation. It is filed as functional. Conditions: route intraperitoneal. The essentials:
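Sc trocar implants of about 40 mg Lewis lung fragments in BDF1 mice. A single ip injection was given on day 1 or 2, in water or physiological saline, at ≤0.5 ml. Tumor size came from caliper length and width as w = ab²/2, measured at least twice weekly. Growth delay is the extra days taken to reach 1 g, compared with untreated controls.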

Experiment [2] is described as follows: Antitumor activity against mouse early Lewis lung carcinoma allografted in BDF1 mouse assessed as time delay in tumor growth at 50 mg/kg, ip administered as single dose on 1 or 2 days post-tumor implantation. It counts as functional. Conditions: route intraperitoneal. The essentials: (§1)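 BDF1 mice (C57Blk/6 × DBA/2) implanted sc by trocar with ~40 mg Lewis lung tumor fragments from bacteriologically sterile donors. A single ip dose was given on day 1 or 2, as a solution or suspension in water or saline with suspending agent, at ≤0.5 ml. Tumors were measured by caliper at least twice weekly, with weight = ab²/2. Delay was taken as the days for the tumor to reach 1 g.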

Experiment [3] is described as follows: Antitumor activity against mouse early Lewis lung carcinoma allografted in BDF1 mouse assessed as increase in host life span at 113 mg/kg, ip administered as single dose on 1 or 2 days post-tumor implantation. Conditions: route intraperitoneal. It counts as functional. The essentials: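 Early disease: BDF1 mice carrying sc trocar implants of about 40 mg Lewis lung fragments. One ip dose given on day 1 or 2 after implant, in distilled water or saline, at ≤0.5 ml. Endpoints were % increase in life-span of dying animals and delay in days for the primary tumor to reach 1 g. Untreated controls served as reference.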

Experiment [4] in a line: Antitumor activity against mouse early Lewis lung carcinoma allografted in BDF1 mouse assessed as increase in host life span at 50 mg/kg, ip administered as single dose on 1 or 2 days post-tumor implantation. Conditions: route intraperitoneal. It is filed as functional. Summed up: (§2)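 BDF1 mice (C57Blk/6 × DBA/2) implanted sc by trocar with ~40 mg Lewis lung tumor fragments from bacteriologically sterile donor tumors. Single ip dose on day 1 or 2, as a solution or suspension in water (CMC or gum acacia) or saline (HPC or Tween 80). Read-out is […]. Same-dose toxicity controls were run in nontumor-bearing mice.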

The nature of experiment [5]: Ratio of ED50 for antitumor activity against mouse L1210 cells allografted in ip dosed mouse to LD10 for mouse.
Experiment [6] has as its system Mus musculus. Put plainly: Antitumor activity against mouse advanced Lewis lung carcinoma allografted in ip dosed BDF1 mouse assessed as complete regression of established tumor administered as single dose on day 6 or 7 post-tumor implantation. It is filed as functional, organism-based. Summed up:
(§3)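 BDF1 mice (C57Blk/6 × DBA/2) implanted sc by trocar with Lewis lung tumor fragments of about 40 mg, taken only from bacteriologically sterile donor tumors. Mice bearing tumors of about 400 mg (day 6-7) were selected. Each received a single ip dose on day 7, at or below the LD10 in normal mice. Groups were of 10 mice. Tumor weight was taken from calipers as w = ab²/2, measured at least twice weekly. Matched non-tumor mice served as toxicity controls.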

The nature of experiment [7]: Antitumor activity against mouse advanced Lewis lung carcinoma allografted in ip dosed BDF1 mouse assessed as increase in host lifespan administered as single dose on day 6 or 7 post-tumor implantation. It counts as functional. Summed up:
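Advanced Lewis lung model: about 40 mg fragments implanted sc by trocar into BDF1 mice, and mice with tumors of about 400 mg (day 6-7) selected. Tumor weight from calipers, w = ab²/2. Agent given as one ip dose in distilled water or physiological saline. Nontumor-bearing mice received matching doses as toxicity controls.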

Experiment [8] can be described thus: Antitumor activity against mouse early Lewis lung carcinoma allografted in ip dosed BDF1 mouse assessed as disease cure administered as single dose on 1 or 2 days post-tumor implantation measured for 80 days post-drug treatment. It counts as functional. Summed up:
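BDF1 mice implanted sc by trocar with ~40 mg Lewis lung fragments from sterile donor tumors. A single ip dose was given on day 1 or 2 after implant, in water or saline vehicle. Cures were scored in animals observed for at least 80 days after treatment. Drug-toxicity controls were matched non-tumor-bearing mice monitored for body weight and deaths.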

Experiment [9] relates to Mus musculus. Put plainly: Antitumor activity against mouse advanced Lewis lung carcinoma allografted in BDF1 mouse assessed as complete regression of established tumor at 21 mg/kg, ip administered as single dose on 7th day post-tumor implantation. It counts as functional, organism-based. Set-up: dose 21 mg/kg. The essentials:
as §3

Experiment [10] in a line: Antitumor activity against mouse advanced Lewis lung carcinoma allografted in BDF1 mouse assessed as increase in host life span at 48 mg/kg, ip administered as single dose on 7th day post-tumor implantation. It counts as functional. The following applies: route intraperitoneal. Summed up:
(§4)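 BDF1 mice (C57Blk/6 × DBA/2) implanted sc by trocar with about 40 mg Lewis lung tumor fragments from bacteriologically sterile donors. Advanced-disease groups held tumors of about 400 mg by day 6-7, sized by caliper (w = ab²/2). Single ip injection on day 7, in water or saline vehicle, at or below the LD10 in normal mice. Tumors measured at least twice weekly.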

Experiment [11] deals with Mus musculus. The experiment is described as follows: Antitumor activity against mouse advanced Lewis lung carcinoma allografted in BDF1 mouse assessed as complete regression of established tumor at 32 mg/kg, ip administered as single dose on 7th day post-tumor implantation. It is filed as functional, organism-based. The arrangement: dose 32 mg/kg. Summed up: as §4
Experiment [12] is described as follows: Antitumor activity against mouse early Lewis lung carcinoma allografted in BDF1 mouse assessed as time delay in tumor growth at 48 mg/kg, ip administered as single dose on 1 or 2 days post-tumor implantation. It counts as functional. The following applies: route intraperitoneal. The essentials:
as §1

Experiment [13] in a line: Antitumor activity against mouse advanced Lewis lung carcinoma allografted in BDF1 mouse assessed as increase in host life span at 32 mg/kg, ip administered as single dose on 7th day post-tumor implantation. It is filed as functional. The following applies: route intraperitoneal. The essentials:
as §4

The test system of experiment [14] is Mus musculus. The experiment is described as follows: Antitumor activity against mouse advanced Lewis lung carcinoma allografted in BDF1 mouse assessed as disease cure at 32 mg/kg, ip administered as single dose on 7th day post-tumor implantation measured for 80 days post-drug treatment. It is filed as functional, organism-based. The arrangement: dose 32 mg/kg. Summed up:
as §3

The nature of experiment [15]: Antitumor activity against mouse early Lewis lung carcinoma allografted in BDF1 mouse assessed as increase in host life span at 21 mg/kg, ip administered as single dose on 1 or 2 days post-tumor implantation. Conditions: route intraperitoneal. It counts as functional. The essentials:
as §2

For experiment [16], the system named is Mus musculus. Put plainly: Antitumor activity against mouse advanced Lewis lung carcinoma allografted in BDF1 mouse assessed as complete regression of established tumor at 48 mg/kg, ip administered as single dose on 7th day post-tumor implantation. It counts as functional, organism-based. The arrangement: dose 48 mg/kg. The essentials:
as §3

Experiment [17] is described as follows: Antitumor activity against mouse early Lewis lung carcinoma allografted in BDF1 mouse assessed as time delay in tumor growth at 21 mg/kg, ip administered as single dose on 1 or 2 days post-tumor implantation. It counts as functional. Conditions: route intraperitoneal. Summed up: as §1
Experiment [18] in a line: Antitumor activity against mouse advanced Lewis lung carcinoma allografted in BDF1 mouse assessed as increase in host life span at 21 mg/kg, ip administered as single dose on 7th day post-tumor implantation. It is filed as functional. Conditions: route intraperitoneal. The essentials:
as §4

For experiment [19], the system named is Mus musculus. Put plainly: Antitumor activity against mouse advanced Lewis lung carcinoma allografted in BDF1 mouse assessed as disease cure at 21 mg/kg, ip administered as single dose on 7th day post-tumor implantation measured for 80 days post-drug treatment. Set-up: dose 21 mg/kg. It counts as functional, organism-based. Summed up:
as §3

For experiment [20], the system named is Mus musculus. Put plainly: Antitumor activity against mouse advanced Lewis lung carcinoma allografted in ip dosed BDF1 mouse assessed as disease cure administered as single dose on day 6 or 7 post-tumor implantation. It counts as functional, organism-based. The essentials:
as §3

Experiment [21] deals with Mus musculus. The experiment is described as follows: Antitumor activity against mouse advanced Lewis lung carcinoma allografted in BDF1 mouse assessed as disease cure at 48 mg/kg, ip administered as single dose on 7th day post-tumor implantation measured for 80 days post-drug treatment. The arrangement: dose 48 mg/kg. It is filed as functional, organism-based. The essentials: as §3

Experiment [22] in a line: Antitumor activity against mouse early Lewis lung carcinoma allografted in BDF1 mouse assessed as increase in host life span at 48 mg/kg, ip administered as single dose on 1 or 2 days post-tumor implantation. It is filed as functional. The following applies: route intraperitoneal. Summed up:
as §2

Experiment [23] in a line: Antitumor activity against mouse early Lewis lung carcinoma allografted in BDF1 mouse assessed as time delay in tumor growth at 38 mg/kg, ip administered as single dose on 1 or 2 days post-tumor implantation. It counts as functional. Conditions: route intraperitoneal. The essentials:
as §1

The nature of experiment [24]: Antitumor activity against mouse early Lewis lung carcinoma allografted in BDF1 mouse assessed as increase in host life span at 25 mg/kg, ip administered as single dose on 1 or 2 days post-tumor implantation. The following applies: route intraperitoneal. It is filed as functional. The essentials: as §2
The nature of experiment [25]: Antitumor activity against mouse early Lewis lung carcinoma allografted in BDF1 mouse assessed as time delay in tumor growth at 25 mg/kg, ip administered as single dose on 1 or 2 days post-tumor implantation. It is filed as functional. The following applies: route intraperitoneal. Summed up: as §1
A short description of experiment [26]: Antitumor activity against mouse early Lewis lung carcinoma allografted in BDF1 mouse assessed as increase in host life span at 38 mg/kg, ip administered as single dose on 1 or 2 days post-tumor implantation. It counts as functional. The following applies: route intraperitoneal. Summed up:
as §2

A short description of experiment [27]: Antitumor activity against mouse early Lewis lung carcinoma allografted in BDF1 mouse assessed as increase in host life span at 45 mg/kg, ip administered as single dose on 1 or 2 days post-tumor implantation. The following applies: route intraperitoneal. It is filed as functional. The essentials: as §2
The test system of a further experiment is L1210. Put plainly: Antitumor activity against mouse L1210 cells allografted in ip dosed mouse assessed as disease cure administered as single dose. It is filed as functional, organism-based.
Experiment [28] can be described thus: Antitumor activity against mouse early Lewis lung carcinoma allografted in BDF1 mouse assessed as time delay in tumor growth at 30 mg/kg, ip administered as single dose on 1 or 2 days post-tumor implantation. It is filed as functional. The following applies: route intraperitoneal. The essentials: as §1
Experiment [29] in a line: Antitumor activity against mouse early Lewis lung carcinoma allografted in BDF1 mouse assessed as time delay in tumor growth at 45 mg/kg, ip administered as single dose on 1 or 2 days post-tumor implantation. It counts as functional. The following applies: route intraperitoneal. Summed up:
as §1

Experiment [30] in a line: Antitumor activity against mouse early Lewis lung carcinoma allografted in BDF1 mouse assessed as increase in host life span at 30 mg/kg, ip administered as single dose on 1 or 2 days post-tumor implantation. Conditions: route intraperitoneal. It counts as functional. Summed up:
as §2

We go through four molecules from ChEMBL document CHEMBL3271979, “Inhibition of solid tumors by nitrosoureas. 1. Lewis lung carcinoma” (1977).

In general, ILS refers to how much longer treated animals lived than controls.

Activity calls are given as the source filed them. No cut-off for these calls is given here.

Turning to `C[C@@H]1CCC[C@@H](NC(=O)N(CCCl)N=O)C1` (relative stereo), the Time in experiment [1] was 6.1 days; in experiment [2], 4 days. Besides, the ILS at 113 mg/kg in [3] is 50%. The ILS at 50 mg/kg in experiment [4] was 47%. Further, the Ratio in experiment [5] amounted to 0.4. Further, the inhibition entry in the experiment on Mus musculus [6] is “inactive”. The ILS in experiment [7] is under 25%. The Activity in [8] is reported as 10%.

On to `CC(=O)OC[C@H]1CC[C@H](NC(=O)N(CCF)N=O)CC1`, for which the inhibition result with Mus musculus [9], with Mus musculus [11], in the experiment with Mus musculus [16] and in the experiment on Mus musculus [6] was “inactive” each time. Besides, the ILS at 48 mg/kg in [10] was determined as 26%; in experiment [22], 7%. The Time in experiment [12] stood at 12 days; in experiment [17], 1.3 days. For the same molecule, the ILS at 32 mg/kg in [13] is 13%. In addition, the outcome in the experiment with Mus musculus [14], in the experiment on Mus musculus [19], with Mus musculus [20] and in the experiment on Mus musculus [21] was inactive. For the same molecule, the ILS at 21 mg/kg was 24% in experiment [15] and 26% in experiment [18]. Further, the ILS in [7] is on record as over 25%.

Turning to `O=NN(CCCl)C(=O)N[C@H]1CC[C@@H](CC(=O)O)CC1`, the Ratio in [5] came out at 0.4. For the same molecule, the Time in experiment [23] was found to be 9.2 days; in [25], 8.2 days. For the same molecule, the ILS at 25 mg/kg in experiment [24] was found to be 59%. The inhibition entry with Mus musculus [6] is “inactive”. The ILS in experiment [7] is reported as under 25%. Moreover, the Activity in [8] is reported as over 50%. Further, in experiment [26], the ILS at 38 mg/kg amounted to 42%.

Regarding `O=NN(CCCl)C(=O)N[C@H]1CC[C@@H](O)CC1`, the ILS at 45 mg/kg in experiment [27] was determined as 110%. Also, the outcome in the experiment with L1210 was inactive. Further, the Time was 5.1 days in experiment [28] and 18 days in experiment [29]. Moreover, the inhibition result with Mus musculus [6] is “inactive”. The ILS in experiment [7] is under 25%. For the same molecule, in experiment [30], the ILS at 30 mg/kg is 92%. The Activity in [8] amounted to 10%.
